# Results gathered from unrelated publications.
# Each line is one published result; the experiments were not run side by side.
# Cell line: NCI-H460
# Read-out: cell growth or viability
Structure (SMILES),assay,conditions,measurement,value
C=C(Cl)C(=O)Nc1cc(Nc2nc(N3CCOCC3)c3sccc3n2)c(OC)cc1N(C)CCN(C)C,MTT,,IC50,1840 nM
COc1ccc(C(=O)/C=C/c2cc3c(cc2Br)OCO3)cc1S(N)(=O)=O,SRB,48 h,GI50,4000 nM
C=CC(=O)Nc1cc(Nc2nc(N3CCc4sccc4C3)c3cccnc3n2)c(OC)cc1N(C)C,MTT,,IC50,> 50000 nM
COc1ccc(C(=O)/C=C/c2ccccc2Br)cc1S(N)(=O)=O,SRB,48 h,GI50,2000 nM
c1ccc2cc(Cn3cc[n+](Cc4ccc5ccccc5c4)c3)ccc2c1,SRB,,TGI,10400 nM
C=CC(=O)Nc1cc(Nc2nc(N3CCc4sccc4C3)c3cccnc3n2)c(OC)cc1N1CCOCC1,MTT,,IC50,> 50000 nM
COc1ccc(C(=O)/C=C/c2ccc(Cl)c(Cl)c2)cc1S(N)(=O)=O,SRB,48 h,GI50,2800 nM
COc1ccc(-c2ccc(-c3ccc(C(=N)N)nc3)s2)cc1Cl,SRB,,GI50,1800 nM
C=C(Cl)C(=O)Nc1cc(Nc2nc(Nc3cnn(C)c3)c3sccc3n2)c(OC)cc1N1CCN(C)CC1,MTT,,IC50,239 nM
c1ccc(-c2n(Cc3ccc4ccccc4c3)cc[n+]2Cc2ccc3ccccc3c2)cc1,SRB,,TGI,2870 nM
COc1ccc(-c2ccc(-c3ccc(C(=N)N)nc3)s2)cc1,SRB,,GI50,520 nM
COc1cc(N(C)CCN(C)C)c(NC(=O)C=C(C)C)cc1Nc1nc(Nc2cnn(C)c2)c2sccc2n1,MTT,,IC50,1320 nM
CCc1n(Cc2ccc3ccccc3n2)cc[n+]1Cc1ccc2ccccc2n1,SRB,,TGI,11900 nM
S=C([S][Au-][P+](CCCCCC[P+]([Au-][S]C(=S)n1cccn1)(c1ccccc1)c1ccccc1)(c1ccccc1)c1ccccc1)n1cccn1,SRB,,GI50,1430 nM
COc1ccc(C(=O)/C=C/c2ccc3ccccc3c2)cc1S(N)(=O)=O,SRB,10 µM,inhibition,98%
CN1C[C@H](C(=O)N[C@]2(C)O[C@@]3(O)[C@@H]4CCCN4C(=O)[C@H](Cc4ccccc4)N3C2=O)C[C@@H]2c3cccc4[nH]cc(c34)C[C@H]21,MTT,72 h,EC50,67000 nM
COc1ccc(C(=O)/C=C/c2cccc3ccccc23)cc1S(N)(=O)=O,SRB,48 h,GI50,1800 nM
C=CC(=O)Nc1cc(Nc2nc(N3CCc4sccc4C3)c3cccnc3n2)c(OC)cc1N1CCC(N(C)C)CC1,MTT,,IC50,558 nM
COc1ccc(C(=O)/C=C/c2cccc(Cl)c2)cc1S(N)(=O)=O,SRB,10 µM,inhibition,97%
CCCc1n(Cc2ccc3ccccc3n2)cc[n+]1Cc1ccc2ccccc2n1,SRB,,TGI,11700 nM
